From ChEMBL document CHEMBL4196161, “Lead Optimization of 5-Aryl Benzimidazolone- and Oxindole-Based AMPA Receptor Modulators Selective for TARP γ-8” (ACS Med Chem Lett, 2018)
Values after ≈ are worked out from the molar mass of the structure shown.

Tests used:
GRIA1/CACNG8 = GRIA1/CACNG8 (Homo sapiens, UniProt P42261+Q8WXS5); assay: Modulation of recombinant human GluA1 flop isoform/TARPgamma8 expressed in HEK293F cells assessed as blockade of glutamate-induced calcium flux by calcium 5/6 dye based FLIPR assay; format: cell-based
Summary of the method: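 HEK-293 cells expressing a human GluA1o-γ-8 fusion construct; FLIPR calcium-flux read-out; pIC50 reported as mean and standard deviation of at least three assays run in triplicate.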

GRIA1/CACNG2 = GRIA1/CACNG2 (Homo sapiens, UniProt P42261+Q9Y698); assay: Modulation of recombinant human GluA1 flop isoform/TARPgamma2 expressed in HEK293F cells assessed as blockade of glutamate-induced calcium flux by calcium 5/6 dye based FLIPR assay; format: cell-based
Summary of the method: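 HEK-293 cells transiently expressing human GluA1o cotransfected with γ-2; FLIPR calcium-flux read-out; pIC50 reported; n = 1, run in triplicate.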

[1] = Hepatic extraction ratio in human liver microsomes at 1 uM measured after 60 mins in presence of NADPH by LC-MS/MS analysis; format: ADME, microsome; details: read-out: ERH
Summary of the method: (§1)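 Human or rat liver microsomal stability at 1 μM; results expressed as extraction ratio, i.e. predicted hepatic clearance divided by species-specific hepatic blood flow.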

[2] = Hepatic extraction ratio in rat liver microsomes at 1 uM measured after 60 mins in presence of NADPH by LC-MS/MS analysis; format: ADME, microsome; details: read-out: ERH; summary of the method: as §1
[3] = Oral bioavailability in Sprague-Dawley rat at 5 mg/kg administered as single dose by LC-MS/MS analysis; format: ADME, organism-based; details: in vivo
Summary of the method: (§2)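 Sprague–Dawley rats (n = 3/group) given compound as a solution in 20% HP-β-CD, 1 mg/kg i.v. and 5 mg/kg p.o.; plasma pharmacokinetics derived from these arms.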

[4] = Apparent permeability across apical to basolateral side in MDCK-MDR1 cells at 5 uM measured after 60 mins by LC-MS/MS analysis; format: ADME, cell-based, Canis lupus familiaris; details: dog
Summary of the method: (§3)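 Bidirectional apparent permeability measured in Madin–Darby canine kidney cells transfected with the MDR1 (P-gp) gene; Papp reported in ×10–6 cm/s.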

[5] = Ratio of unbound brain to plasma concentration in Sprague-Dawley rat at 1 mg/kg, iv or 5 mg/kg, po administered as single dose by LC-MS/MS analysis; format: ADME, organism-based; details: brain and plasma, read-out: K(p,uu,brain)
[6] = Thermodynamic solubility of the compound in simulated gastric fluid at pH 1.6 incubated under stirred condition for 3 days; format: physicochemical; details: read-out: Therm_solubility
Summary of the method: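 Thermodynamic solubility (μM) determined in simulated gastric fluid at pH 1.6 and in fasted state simulated intestinal fluid at pH 6.5.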

[7] = Thermodynamic solubility of the compound in fasted state simulated intestinal fluid at pH 6.5 incubated under stirred condition for 3 days; details: read-out: Therm_solubility
[8] = Clearance in Sprague-Dawley rat at 1 mg/kg, iv administered as single dose by LC-MS/MS analysis; format: ADME, organism-based; details: in vivo
Summary of the method: (§4)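 Single 1 mg/kg i.v. dose as a solution to Sprague–Dawley rats (n = 3/group); vehicle 20% HP-β-CD in one study series, 1:1 PEG400/H2O in the other; plasma PK parameters derived.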

[9] = Apparent permeability across basolateral to apical side in MDCK-MDR1 cells at 5 uM measured after 60 mins by LC-MS/MS analysis; format: ADME, cell-based, Canis lupus familiaris; details: dog; summary of the method: as §3
Homo sapiens = organism: Homo sapiens; assay: Selectivity ratio of IC50 for recombinant human GluA1 flop isoform/TARPgamma2 expressed in HEK293F cells to IC50 for recombinant human GluA1 flop isoform/TARPgamma8 expressed in HEK293F cells; format: cell-based
Summary of the method: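 Calcium-flux (FLIPR) inhibition in HEK-293 cells, giving pIC50 for each receptor. For γ-8, cells expressed a human GluA1o–γ-8 fusion construct, with at least three assays run in triplicate and reported as mean ± SD. For γ-2, cells expressed human GluA1-flop cotransfected with γ-2. The ratio compares the γ-2 IC50 with the γ-8 IC50.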

Rattus norvegicus [10] = assay: Ex vivo receptor occupancy at GluA/TARPgamma8 in po dosed Sprague-Dawley rat assessed as plasma concentration causing reduction in [3H]JNJ-56022486 receptor labeling in hippocampus at 10 mg/kg, po at Tmax by autoradiography; format: functional, organism-based
Summary of the method: (§5)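 Rats (Sprague–Dawley, n = 2/dose group) dosed orally with suspensions in 0.5% HPMC at 3 or 10 mg/kg; hippocampal GluA/γ-8 occupancy at Tmax by ex vivo autoradiography with [3H]12 radiotracer; brain (ng/g) and plasma (ng/mL) concentrations taken at Tmax.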

Rattus norvegicus [11] = assay: Ex vivo receptor occupancy at GluA/TARPgamma8 in po dosed Sprague-Dawley rat assessed as plasma concentration causing reduction in [3H]JNJ-56022486 receptor labeling in hippocampus at 3 mg/kg, po at Tmax by autoradiography; format: functional, organism-based; summary of the method: as §5
[12] = Volume of distribution at steady state in Sprague-Dawley rat at 1 mg/kg, iv administered as single dose by LC-MS/MS analysis; format: ADME, organism-based; details: in vivo, read-out: Vdss; summary of the method: as §4
Rattus norvegicus [13] = assay: Ex vivo receptor occupancy at GluA/TARPgamma8 in Sprague-Dawley rat assessed as reduction in [3H]JNJ-56022486 receptor labeling in hippocampus at 10 mg/kg, po at Tmax by autoradiography relative to control; format: functional; summary of the method: as §5
Rattus norvegicus [14] = assay: Ex vivo receptor occupancy at GluA/TARPgamma8 in po dosed Sprague-Dawley rat assessed as reduction in [3H]JNJ-56022486 receptor labeling in hippocampus measured within 10 mins by autoradiography; format: functional
[15] = Half life in Sprague-Dawley rat at 1 mg/kg, iv administered as single dose by LC-MS/MS analysis; format: ADME, organism-based; details: in vivo; summary of the method: as §4
[16] = Volume of distribution at steady state in Sprague-Dawley rat at 1 mg/kg, iv or 5 mg/kg, po administered as single dose by LC-MS/MS analysis; format: ADME, organism-based; details: in vivo, read-out: Vdss; summary of the method: as §4
Rattus norvegicus [17] = assay: Ex vivo receptor occupancy at GluA/TARPgamma8 in po dosed Sprague-Dawley rat assessed as brain concentration causing 50% reduction in [3H]JNJ-56022486 receptor labeling in hippocampus at Tmax by autoradiography; format: functional, organism-based
Summary of the method: (§6)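 Oral dose–response in Sprague–Dawley rats, n = 3/dose (8 doses in one study; vehicle 0.5% HPMC or 20% HP-β-CD); hippocampal occupancy measured at Tmax by ex vivo autoradiography using [3H]-12; EC50 expressed against plasma (ng/mL) or brain (ng/g) exposure, ED50 against dose.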

[18] = Cmax in Sprague-Dawley rat at 5 mg/kg, po administered as single dose by LC-MS/MS analysis; format: ADME, organism-based; set-up: dose 5 mg/kg, route oral; details: in vivo; summary of the method: as §2
Rattus norvegicus [19] = assay: Ex vivo receptor occupancy at GluA/TARPgamma8 in po dosed Sprague-Dawley rat assessed as plasma concentration causing 50% reduction in [3H]JNJ-56022486 receptor labeling in hippocampus at Tmax by autoradiography; format: functional, organism-based; summary of the method: as §6
[20] = Protein binding in human plasma assessed as unbound fraction at 1 uM measured after 6 hrs by equilibrium dialysis method; format: ADME, cell-free
Summary of the method: (§7)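 Human or rat plasma protein binding at 1 μM compound, expressed as fraction unbound (fub).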

[21] = Fraction unbound in rat brain at 5 uM after 5 hrs by equilibrium dialysis method; format: ADME, tissue-based
Summary of the method: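 Rat brain tissue binding, reported as fraction unbound, at 5 μM compound.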

Rattus norvegicus [22] = assay: Ex vivo receptor occupancy at GluA/TARPgamma8 in Sprague-Dawley rat assessed as reduction in [3H]JNJ-56022486 receptor labeling in hippocampus at 3 mg/kg, po at Tmax by autoradiography relative to control; format: functional; summary of the method: as §5
[23] = Protein binding in rat plasma assessed as unbound fraction at 1 uM measured after 6 hrs by equilibrium dialysis method; format: ADME, cell-free; summary of the method: as §7
Rattus norvegicus [24] = assay: Ex vivo receptor occupancy at GluA/TARPgamma8 in po dosed Sprague-Dawley rat assessed as brain concentration causing 50% reduction in [3H]JNJ-56022486 receptor labeling in hippocampus at ED50 at Tmax by autoradiography; format: functional, organism-based; summary of the method: as §6
Rattus norvegicus [25] = assay: Ex vivo receptor occupancy at GluA/TARPgamma8 in po dosed Sprague-Dawley rat assessed as plasma concentration causing 50% reduction in [3H]JNJ-56022486 receptor labeling in hippocampus at ED50 at Tmax by autoradiography; format: functional, organism-based; summary of the method: as §6

Chain of GRIA1/CACNG2 (P42261 whole entry, canonical isoform): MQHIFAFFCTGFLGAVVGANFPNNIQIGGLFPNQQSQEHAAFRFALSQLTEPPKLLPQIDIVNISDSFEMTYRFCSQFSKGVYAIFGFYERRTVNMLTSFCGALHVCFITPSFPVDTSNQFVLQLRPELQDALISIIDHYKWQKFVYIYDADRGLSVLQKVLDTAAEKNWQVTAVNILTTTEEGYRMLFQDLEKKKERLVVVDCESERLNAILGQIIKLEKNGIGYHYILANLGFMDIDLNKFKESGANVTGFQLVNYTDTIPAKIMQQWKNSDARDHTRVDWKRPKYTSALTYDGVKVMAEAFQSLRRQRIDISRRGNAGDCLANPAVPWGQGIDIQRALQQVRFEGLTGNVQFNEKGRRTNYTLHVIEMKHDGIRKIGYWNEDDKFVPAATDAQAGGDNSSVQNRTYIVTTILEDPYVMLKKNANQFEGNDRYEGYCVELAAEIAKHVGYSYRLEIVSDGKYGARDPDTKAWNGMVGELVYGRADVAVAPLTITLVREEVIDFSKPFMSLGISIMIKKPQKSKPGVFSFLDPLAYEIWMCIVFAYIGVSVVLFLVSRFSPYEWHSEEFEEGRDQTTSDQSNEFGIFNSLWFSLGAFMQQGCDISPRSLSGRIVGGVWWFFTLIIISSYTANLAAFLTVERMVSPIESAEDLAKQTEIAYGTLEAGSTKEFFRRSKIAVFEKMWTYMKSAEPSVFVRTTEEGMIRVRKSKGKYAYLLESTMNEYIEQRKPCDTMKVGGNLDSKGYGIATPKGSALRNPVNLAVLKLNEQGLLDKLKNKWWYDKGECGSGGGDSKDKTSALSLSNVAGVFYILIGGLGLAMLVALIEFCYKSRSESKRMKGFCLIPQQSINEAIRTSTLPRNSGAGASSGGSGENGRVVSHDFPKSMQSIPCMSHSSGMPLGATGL
Chain of GRIA1/CACNG2 (Q9Y698 whole entry, canonical isoform): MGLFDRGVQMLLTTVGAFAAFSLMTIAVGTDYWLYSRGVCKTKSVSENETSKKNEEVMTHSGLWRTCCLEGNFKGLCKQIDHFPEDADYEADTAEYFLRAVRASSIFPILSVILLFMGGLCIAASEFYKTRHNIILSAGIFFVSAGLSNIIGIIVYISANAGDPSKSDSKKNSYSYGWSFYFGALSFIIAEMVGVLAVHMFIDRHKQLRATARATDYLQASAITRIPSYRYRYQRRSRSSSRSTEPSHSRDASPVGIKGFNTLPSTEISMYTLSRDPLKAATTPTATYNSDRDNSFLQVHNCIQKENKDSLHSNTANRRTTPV
Chain of GRIA1/CACNG8 (P42261 whole entry, the tested form may be a part, canonical isoform): as the sequence (P42261 whole entry, canonical isoform) above
Chain of GRIA1/CACNG8 (Q8WXS5 whole entry, the tested form may be a part, canonical isoform): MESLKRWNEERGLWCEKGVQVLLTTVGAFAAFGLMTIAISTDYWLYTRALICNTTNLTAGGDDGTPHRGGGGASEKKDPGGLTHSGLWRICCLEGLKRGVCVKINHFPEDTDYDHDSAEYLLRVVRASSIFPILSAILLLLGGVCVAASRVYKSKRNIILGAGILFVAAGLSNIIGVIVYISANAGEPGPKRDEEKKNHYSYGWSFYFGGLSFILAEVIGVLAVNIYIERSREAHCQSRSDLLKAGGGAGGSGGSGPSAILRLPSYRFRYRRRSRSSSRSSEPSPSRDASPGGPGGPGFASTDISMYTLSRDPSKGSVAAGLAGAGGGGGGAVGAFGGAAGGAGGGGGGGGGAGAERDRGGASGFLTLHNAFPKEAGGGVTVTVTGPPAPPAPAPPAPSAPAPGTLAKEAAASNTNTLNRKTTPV

Row | SMILES | IC50 (GRIA1/CACNG2) | hepatic extraction ratio at 1 h, 1 µM [1] | hepatic extraction ratio at 1 h, 1 µM [2] | Papp A→B at 1 h, 5 µM [4] | solubility thermodynamic at 72 h [6] | solubility thermodynamic at 72 h [7] | clearance [8] | Papp B→A at 1 h, 5 µM [9] | Ratio IC50 (Homo sapiens) | Vd [12] | ED50 (Rattus norvegicus [14]) | half-life [15] | also measured
1 | O=c1[nH]c2ccc(-c3c(Cl)cccc3OC(F)(F)F)cc2o1 | – | – | – | – | – | – | – | – | – | – | – | – | IC50 (GRIA1/CACNG8): 2.51 µM
2 | Cc1cccc(C)c1-c1ccc2c(c1)CC(=O)N2 | > 10 µM | – | – | – | – | – | – | – | – | – | – | – | –
3 | Cc1cccc(C)c1-c1ccc2[nH]c(=O)[nH]c2c1 | > 10 µM | 0.3 | 0.5 | 42 ×10⁻⁶ cm/s | 5 µM (≈ 1.19 µg/mL) | 276 µM (≈ 65.8 µg/mL) | 9 mL/min/kg | 34 ×10⁻⁶ cm/s | – | – | – | – | bioavailability [3]: 68%; Kp uu [5]: 0.3
4 | Cc1cc(-c2c(Cl)cncc2OC(F)(F)F)cc2c1NC(=O)C2 | > 10 µM | < 0.3 | 0.5 | 44 ×10⁻⁶ cm/s | 11 µM (≈ 3.77 µg/mL) | 45 µM (≈ 15.4 µg/mL) | 37 mL/min/kg | 51 ×10⁻⁶ cm/s | > 1000 | 2.7 L/kg | 5.4 mg/kg | 1.4 h | Cp (Rattus norvegicus [10]): 2050 ng/mL; Cp (Rattus norvegicus [11]): 87 ng/mL; Occ (Rattus norvegicus [13]): 86%; IC50 (GRIA1/CACNG8): 0.00251 µM
5 | O=c1[nH]c2ccc(-c3c(Cl)cccc3C3CC3)cc2[nH]1 | > 10 µM | < 0.3 | 0.5 | 10 ×10⁻⁶ cm/s | < 4 µM | 90 µM (≈ 25.6 µg/mL) | 21 mL/min/kg | 18 ×10⁻⁶ cm/s | – | – | 3.2 mg/kg | 2.7 h | Vd [16]: 4.6 L/kg; EC50 (Rattus norvegicus [17]): 1611 ng/g; Cmax [18]: 502 ng/mL; EC50 (Rattus norvegicus [19]): 486 ng/mL (≈ 1.71 µM); bioavailability [3]: 121%; Kp uu [5]: 0.3; fraction unbound at 6 h, 1 µM [20]: 0.2
6 | Cc1cc(-c2c(Cl)cccc2OC(F)(F)F)cc2c1NC(=O)C2 | 10 µM | 0.5 | 0.4 | – | < 4 µM | 55 µM (≈ 18.8 µg/mL) | 28 mL/min/kg | – | > 1000 | 3.5 L/kg | 0.6 mg/kg | 1.9 h | EC50 (Rattus norvegicus [17]): 71 ng/g; fraction unbound at 5 h, 5 µM [21]: 0.4; Occ (Rattus norvegicus [22]): 82%; EC50 (Rattus norvegicus [19]): 9 ng/mL (≈ 0.0263 µM); fraction unbound at 6 h, 1 µM [23]: 0.6; fraction unbound at 6 h, 1 µM [20]: 0.3; EC50 (Rattus norvegicus [24]): 71 ng/g; EC50 (Rattus norvegicus [25]): 9 ng/mL (≈ 0.0263 µM)
7 | Cc1cc(-c2c(Cl)cncc2OC(F)F)cc2c1NC(=O)C2 | > 10 µM | < 0.3 | 0.4 | 34 ×10⁻⁶ cm/s | 140 µM (≈ 45.5 µg/mL) | 64 µM (≈ 20.8 µg/mL) | 19 mL/min/kg | 66 ×10⁻⁶ cm/s | > 1000 | 1.9 L/kg | – | 1.2 h | Occ (Rattus norvegicus [13]): 72%
